Measured values taken from article PMC4321732 (Structure (London, England : 1993), 2015).
*1 amine or outer side, *2 acyl side, *3 side chain or, on linkers, in order; H or OH if unused. Where no end group is shown, it is not given here. [ ]: non-standard residue; d: D form. KCme2 = N-dimethylated aminoethylcysteine, CN(C)CCSC[C@H](N[*:1])C(=O)[*:2]; Me2 = dimethyl group on the Lys side-chain amine

Experiments:
53BP1 TTD [1] = biological target: T1, 53BP1 TTD (Homo sapiens, UniProt Q12888); assay: NMR titration; format: binding; conditions: 1H,15N HSQC, 298 K; for effect of glycine mutation on CSPs in 15N-labeled TTD: 0.1–0.2 mM TTD, glycine mutants of p53KC370me2 peptide
53BP1 TTD [2] = biological target: T1, 53BP1 TTD; conditions: monomeric TTD; ref Roy et al., 2010; cited from earlier work
53BP1 TTD [3] = biological target: T1, 53BP1 TTD; assay: NMR solution structure of TTD-peptide complex; conditions: 298 K, 25 mM sodium phosphate pH 7.5
Outline: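 Complexes of the 53BP1 tandem Tudor domain with dimethylated p53 peptides (residues 363–377 or 376–387) recorded on a 700 MHz cryoprobe in 90% H2O/10% D2O or 100% D2O with 1.5 mM NaN3. Samples were 2 mM 13C/15N-TTD with 6 mM unlabeled peptide, or 2 mM labeled dimethyllysine-analog peptide with 5 mM TTD. Intermolecular NOEs came from filtered 13C-edited NOESY-HSQC.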

CL-TTD = CL-TTD (Homo sapiens, UniProt Q12888, C1525A/C1535A); assay: NMR titration; format: binding; conditions: 1H,15N HSQC, 298 K, 0.1–0.2 mM CL-TTD
53BP1 TTD [4] = biological target: T1, 53BP1 TTD; assay: Overall preference of 53BP1 TTD from peptide library, fluorescence and NMR; format: binding; conditions: overall conclusion from library, fluorescence and NMR results
GST-tagged 53BP1 TTD = assay: Peptide microarray; format: binding, human; conditions: normalized mean intensities of four arrays

T1 sequence (Q12888 1484-1603): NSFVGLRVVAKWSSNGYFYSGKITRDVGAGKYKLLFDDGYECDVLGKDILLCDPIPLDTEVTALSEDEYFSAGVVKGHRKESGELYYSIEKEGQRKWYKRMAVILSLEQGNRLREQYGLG
CL-TTD, sequence (Q12888 1481-1603 C1525A/C1535A): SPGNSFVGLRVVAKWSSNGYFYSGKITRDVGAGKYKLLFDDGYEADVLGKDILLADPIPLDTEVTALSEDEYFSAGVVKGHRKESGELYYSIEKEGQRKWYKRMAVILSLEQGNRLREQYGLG

With “p53H365GKC370me2: p53KC370me2 peptide with H365 substituted with glycine (GHMRAGSSHL[KCme2]SKKGQST)” the “effect of glycine mutation on CSPs in 15N-labeled TTD” value (“effect of glycine mutation on CSPs” for short) (53BP1 TTD [1]) was “Alterations in CSPs”.

In the case of “p53H368GKC370me2: p53KC370me2 peptide with H368 substituted with glycine (GHMRAHSSGLCSKKGQST; not fully specified (residue 11))”, the “effect of glycine mutation on CSPs” value (53BP1 TTD [1]) is reported as “Alterations in CSPs”.

In the case of “p53K370me2: p53K370me2 (residues 363–377) peptide, chemically synthesized (RAHSSHLK(Me2)SKKGQST)”, the Kd (53BP1 TTD [2]) is given as 20 µM, the “protein-peptide interface area in NMR ensemble” value (53BP1 TTD [3]) is given as 707 ± 43 Å^2 and the “site of dimethyllysine indicated by pattern of CSPs” value (53BP1 TTD [1]) is given as “fully consistent with K370me2 occupying the aromatic cage”.

For “p53K382me2: p53K382me2 (residues 376–387) peptide, chemically synthesized (STSRHKK(Me2)LMFKT)”, the “chemical shift / resonance intensity changes in 15N-labelled CL-TTD” value (CL-TTD) is listed as “substantial chemical shift changes”, the Kd (53BP1 TTD [2]) is listed as 0.9 µM and the “preference of 53BP1 TTD module” value (53BP1 TTD [4]) is listed as “strong preference”. The “protein-peptide interface area in NMR ensemble” value (53BP1 TTD [3]) was 678 ± 60 Å^2 and the “binding in peptide library screen” value (GST-tagged 53BP1 TTD) was “recognized primarily”.

For “p53KC370me2K372G: p53KC370me2 peptide with K372 substituted with glycine (GHMRAHSSHLCSGKGQST; not fully specified (residue 11))”, the “effect of glycine mutation on CSPs” value (53BP1 TTD [1]) was “caused the same CSPs as the wild type p53KC382me2 peptide”.

For “p53KC370me2K373G: p53KC370me2 peptide with K373 substituted with glycine (GHMRAHSSHLCSKGGQST; not fully specified (residue 11))”, the “effect of glycine mutation on CSPs” value (53BP1 TTD [1]) was “caused the same CSPs as the wild type p53KC382me2 peptide”.

In the case of “p53L369GKC370me2: p53KC370me2 peptide with L369 substituted with glycine (GHMRAHSSHGCSKKGQST; not fully specified (residue 11))”, the “effect of glycine mutation on CSPs” value (53BP1 TTD [1]) is reported as “Alterations in CSPs”.
